Data set [1] has as its target Histamine H2 receptor (Cavia porcellus) (UniProt P47747). The data set is described as follows: Evaluated in vitro for histamine H2 receptor antagonist activity by using histamine-stimulated chronotropic response of the guinea pig atrium. The class given is functional, tissue-based. As to conditions: Cardiac atrium. The procedure, abridged: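 A cumulative histamine concentration–response curve (rate) was then repeated with successive antagonist concentrations, each pre-incubated 30 min. Dose ratios compared histamine concentrations giving half-maximal stimulation with and without antagonist.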

The test system of a further data set is Rattus norvegicus. The data set is described as follows: Compound was evaluated in vivo for the gastric antisecretory activity in the lumen perfused stomach of the anesthetized rat after iv administration. The class given is functional. The procedure, abridged:
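Male Sprague–Dawley rats (250 g) were anesthetized with urethane (1 g/kg) and given a lumen-perfused stomach preparation. Acid secretion was driven by constant i.v. histamine infusion [1 mg/(kg h)]. ED50 was taken from the regression line of percent inhibition of acid output.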

Data set [2] can be described thus: Compound was evaluated for the ionization constant (pKa) by using potentiometric titration (ionization of end group). The class given is physicochemical. The procedure, abridged: (§1)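 Potentiometric titration of the hydrochloride salt with water as solvent.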
The nature of data set [3]: Compound was evaluated for the ionization constant (pKa) by using potentiometric titration (ionization of imidazole group). It counts as physicochemical. The procedure, abridged: as §1

Structures are written as SMILES.

Chain of Histamine H2 receptor (Cavia porcellus) (P47747 whole entry): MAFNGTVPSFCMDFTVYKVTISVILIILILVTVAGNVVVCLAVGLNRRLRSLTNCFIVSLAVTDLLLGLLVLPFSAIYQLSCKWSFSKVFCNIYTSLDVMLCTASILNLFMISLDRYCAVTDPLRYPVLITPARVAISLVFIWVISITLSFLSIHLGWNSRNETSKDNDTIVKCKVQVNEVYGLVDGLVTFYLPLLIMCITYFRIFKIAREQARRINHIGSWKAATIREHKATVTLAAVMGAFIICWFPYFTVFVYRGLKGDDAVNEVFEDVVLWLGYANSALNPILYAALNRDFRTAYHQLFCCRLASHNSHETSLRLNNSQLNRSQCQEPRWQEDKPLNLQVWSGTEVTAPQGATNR

The term Kb denotes the affinity of an antagonist, worked out from how it opposes an agonist. As a reminder, the ED50 is the dose at which the effect has come halfway, by size or by number of responders. The low end stands for an effect at a small dose, the high end for a need for a large dose. As for `C/N=C\Nc1ccc(-c2c[nH]cn2)cc1.Cl`, the Kb in data set [1] was determined as 1200 nM. In addition, in the data set on Rattus norvegicus, the ED50 was found to be 1.1 mg/kg.
As usually defined, the pKa is the pH at which an ionisable group is half protonated. High values mean a group that holds its proton tightly, low ones a group that gives up its proton readily. In the case of `NCCc1c[nH]cn1` [HISTAMINE], the values for the pKa in data set [2] and in data set [3] were 9.81 and 6.07, respectively.
With `CN/C(=N\CCSCc1nc[nH]c1C)NC#N` [CIMETIDINE], in data set [2], the pKa is -0.4. This compound also yielded an ED50 in the data set with Rattus norvegicus of 0.56 mg/kg.
In data set [1], `CCC/N=C/Nc1ccc(-c2c[nH]cn2)cc1.Cl` displayed a Kb of 32 nM. In addition, it took a dose of 0.011 mg/kg to reach the 50% effect level with Rattus norvegicus (ED50).
For `Cl.N=C(N)c1cccc(-c2c[nH]cn2)c1`, the Kb in data set [1] worked out at 7200 nM. Further, the ED50 with Rattus norvegicus stood at 10 mg/kg.
For `C/N=C(/N)Nc1cccc(-c2c[nH]cn2)c1.Cl`, the Kb in data set [1] worked out at 4400 nM. Moreover, the ED50 in the data set with Rattus norvegicus amounted to 3.6 mg/kg.
On to `CC(C)/N=C/Nc1ccc(-c2c[nH]cn2)cc1.Cl`, for which the pKa is 8.88 in data set [2] and 5.58 in data set [3]. The Kb in data set [1] worked out at 24 nM. The 50% effect level in the data set on Rattus norvegicus (ED50) was put at a dose of 0.019 mg/kg.
In turn, `CC(C)C/N=C/Nc1ccc(-c2c[nH]cn2)cc1.Cl` gave a Kb in data set [1] of 69 nM. In the data set with Rattus norvegicus, this compound had a 50% effective dose (ED50) of 0.026 mg/kg.
In the data set with Rattus norvegicus, `CC(C)(C)/N=C/Nc1ccc(-c2c[nH]cn2)cc1.O=S(=O)(O)O` gave an ED50 of 0.017 mg/kg.
Regarding `CNC(=N)c1cccc(-c2c[nH]cn2)c1.Cl`, in data set [1], the Kb was determined as 8700 nM. It took a dose of 3.5 mg/kg to reach the 50% effect level with Rattus norvegicus (ED50).
Taken in the same sequence, the figures for `CC/N=C/Nc1ccc(-c2c[nH]cn2)cc1.Cl` were 19 nM and 0.02 mg/kg.
As for `Cl.N=C(N)Nc1cccc(-c2c[nH]cn2)c1`, in data set [1], the Kb amounted to 5500 nM. In the data set on Rattus norvegicus, this compound returned an ED50 of 3.2 mg/kg.
`C=CC/N=C/Nc1ccc(-c2c[nH]cn2)cc1.O=C(O)/C=C/C(=O)O` registered a Kb in data set [1] of 13 nM. Besides, the ED50 in the data set with Rattus norvegicus came out at 0.024 mg/kg.
